System: MS2 coat protein
Assay: apparent Kd, MS2 coat protein; higher = weaker binding; RNA-MaP array; FMN 200 µM where present
How it was run: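 In 100 mM Tris-HCl pH 7.5, 80 mM KCl, 4 mM MgCl2, BSA, DTT, yeast tRNA and Tween-20, SNAP-549-labelled MS2 coat protein was titrated from 0.7 or 1.5 nM, doubling to 3 µM, over designs transcribed by stalled E. coli RNA polymerase on Illumina sequencing-chip clusters. This was done first without ligand, then with ligand held constant. After green signal was normalised to red-channel RNA signal and control-cluster median Fmax, the apparent Kd was taken as the median of filtered per-cluster binding-curve fits.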

[1] = designed as: OFF switch for flavin mononucleotide, no ligand
[2] = ligand present: flavin mononucleotide, designed as: OFF switch for flavin mononucleotide
[3] = designed as: ON switch for flavin mononucleotide, no ligand
[4] = ligand present: flavin mononucleotide, designed as: ON switch for flavin mononucleotide

Sequence	apparent Kd [1]	apparent Kd [2]	apparent Kd [3]	apparent Kd [4]
AGGGAGUGAGGAUAUGCUGCUCGUCACUUGCGUGAUGAGUAGCAGAAGGUACAUGAGGAUCACCCAUGUAAAAA	28.4 nM	19 nM	–	–
GCCCUCGCUGAGGAUAUUAUCUGGCUCGACUGAUAAGAAGGCAGUACAUGAGGAUCACCCAUGUGGUUCGUUCG	50.5 nM	142 nM	–	–
GUACCUUAUGAGAAGGCGAUCAUUAAACAUGAUCGAGGAUAUCAUGAAAACAUGAGGAUCACCCAUGUAUGGGUAUUAUGGUAC	–	–	33.6 nM	16.4 nM
UGAUCAAAUGUCAGGAUAUGCUGUUGGAAACAACAGCAGAAGGGACAUGAGGAUCACCCAUGUCUUGUCGAUUU	21.4 nM	112 nM	–	–
UAAUAAUAAUAAUAGCAGAAUUACAUGAGGAUCACCCAUGUAUAGGAUAUCGUCAGGAAUACUGACGAGAAGGAUACAUACUGC	17.8 nM	25.6 nM	–	–
CCGGAAAUAGAGGAUAUCGUAUCGGAUACGAUACGAGAAGGCUGUACAUGAGGAUCACCCAUGUGUCCUACCGG	11.2 nM	21.6 nM	–	–
CGGUGCUGAGGAUAUACAUGAGGAUCACCCAUGUGUGCCAGCUAGCUGACUGGCGCUUGUAGAAGGCAGUACUG	12.1 nM	24.4 nM	–	–
GCUAUCGGGUGAGGAUAUAUGAUUGUGAUUAAAAUAGAAGGCAUCUCAGAAGACAUGAGGAUCACCCAUGUAGUUAAGAUGGCC	–	–	14.6 nM	11.4 nM
GUGACGGAUGUAGGAUAUGCUGACCAAUGGUCAGCAGAAGGACAUGAGGAUCACCCAUGUCAUCCUUAUAAUAAAUACCGUCAC	–	18.3 nM	–	–
UGUCCGGUCAUAGGAUAUGACAUGAGGAUCACCCAUGUCUGCUUGGCUUGACCGUUGAUCCAUUGUCAGAAGGGUGCCGUUACA	43.2 nM	63.1 nM	–	–
CCCUAGGGAGGAUAUCCAAUAUAUGACAUGAGGAUCACCCAUGUUUCCACUCGUACCUCCGGAGAAGGCCCAUCCC	26.3 nM	24.5 nM	–	–
ACAUGAGGAUCACCCAUGUACAUGGGUUUAAUUGUGUGUUACGAGGAUAUGUAUUUGAAUUUACAACAGAAGGUGUAUUACUGU	811 nM	610 nM	–	–
AUCACCUCGUCAGGAUAUACGUCACUGCGUCAGCAGUGUGGUAAGAUCACAUGAGGAUCACCCAUGUAGAAGGGACGAGCUGAU	14.7 nM	268 nM	–	–
UUAUGAUUAAGAGGAUAUAUACAACAUGAGGAUCACCCAUGUACCCAUGUAGUAGAAGGUUUAUUUUUAUAUAAUAAUAUAAUU	–	–	115 nM	64.9 nM
GCGCACUAAGUGAGGAUAUCGUUUAUUUAUAGGAUCGAGAAGGCACAUGAGGAUCACCCAUGUUAAACGUGCGC	18.5 nM	13.9 nM	–	–
UGAUAACAUGUAGGAUAUGCAGCAUUGACCAUUGCAGAAGGACAUGAGGAUCACCCAUGUACCGAUACAAUGGGAUCACGCAAU	15.3 nM	18.5 nM	–	–
UUACUAUUGGAGAAGGGUCGAUCAUAUAGAAUGGCAGGAUAUCCAACAUGAGGAUCACCCAUGUUUCACCCAUAUGAGGAUCAC	116 nM	44.9 nM	–	–
UGGUACAUCGGAGGAUAUCGUGUGUAAACAUGAGGAUCACCCAUGUCGUACGAGAGUACGUAGAUCGAGAAGGCCGAUGUACCU	–	–	17.2 nM	14.7 nM
GGAGCAAGUGUCAGGAUAUCGUGGUCGAUAGAUCACGAGAAGGGACAUGAGGAUCACCCAUGUGUCCUAGCUCC	262 nM	484 nM	–	–
AUGACAUGCACAGGAUAUUAGGCGCAGUACAGAUAAGAAGGGUGGAUCAGCAUACAUGAGGAUCACCCAUGUUGUUGUAACAUG	–	–	350 nM	183 nM
UUUUCUCGUGAGAAGGACAUGAGGAUCACCCAUGUAGGAUAUCGUGGGAGACAGGAAUUGAAUCUUCGGAUUCAAUUCCAGUCU	–	–	107 nM	10.1 nM
CAGCCCUGAGGAUAUCCAUCCUUGUACAUGAGGAUCACCCAUGUUUUCCUCUGGGCUUUGGGAGAAGGCAGGUAUC	74.6 nM	77.1 nM	–	–
AGAUACAACCAGAAGGACAUGAGGAUCACCCAUGUAGGAUAUGGGUUACACGUGCCUGGGAAGUGUAACGACGCUACGAAGAGU	–	–	31.4 nM	8.3 nM
UUACCUCAUGAGAAGGACAUGAGGAUCACCCAUGUAGGAUAUCGUGGGAGACAGGUAUUGAAUCUUCGGAUUCAAUACCAGUCU	–	–	396 nM	27.6 nM

Sequence	apparent Kd [1]	apparent Kd [2]	apparent Kd [3]	apparent Kd [4]
GUAGCAUACCAAGGAUAUUCAUAUAAUAAGUAAACAUGAGGAUCACCCAUGUAGUGAGAGCCUUGGGAGAAGGUGGAAUGCUAC	–	–	16.6 nM	18.3 nM
GUGGUCAGACAUGAGGAUCACCCAUGUGGAAUAAAUAAGGUCAAGGAUAUUCAAUAUAGGAUAUAGAAGAAGGUGAGGUUGGUG	–	–	136 nM	188 nM
UUACUAUCACAGAAGGGUAGAUAGUAUAUAGAUGCAGGAUAUGUGACAUGAGGAUCACCCAUGUUUCACCCACAUGAGGAUCAC	17.5 nM	18.9 nM	–	–
UGUAUGGACAGAGGAUAUACGGAUAGGAUCUACUAUCUUCCUUAAAUAACAUGAGGAUCACCCAUGUAGAAGGCUGUCCAUACU	19 nM	74.7 nM	–	–
GCACUUGCGUAGAAGGUACUAUAUAAUGCAGUGUAAGGAUAUACAUACAUGAGGAUCACCCAUGUAAAUGGAAUUUGCAAGUGC	–	–	11.8 nM	9.15 nM
AAUUCGGCAGGAUAUACAUGAGGAUCACCCAUGUAAAUUUUUCGUUUAACUUGAAUGUGUAGAAGGGCCAUUUA	–	22.6 nM	–	–
GUGCACACUCGAGGAUAUCGGAGUUUUCUCCUUCGAGAAGGCGAUUCGUGCCGUGUUAUUCUGGACAUGAGGAUCACCCAUGUG	–	–	110 nM	36.5 nM
AAUAAACACACAGGAUAUAGCAUCGUCGUUGCGAACUUAGCGACGUCGAUGCUAGAAGGGUGAAAACAUGAGGAUCACCCAUGU	–	–	80.9 nM	20.1 nM
GCGUUGUACGAGAAGGCCAAUACAUGAGGAUCACCCAUGUUAAGUUGUUUUGGAGGAUAUCGAUCACCUACAAUAAUGCAACGC	6.83 nM	5.9 nM	–	–
UCUAUAUAGAUUCAUCAAUACAGUAAGGAUAUGAGAUACAUGAGGAUCACCCAUGUGCAUGUGGAUUAGAAGGUACAAUUAACU	60 nM	46.3 nM	–	–
GCGUAACAUGAGGAUCACCCAUGUGCCCGAGAAUUCGGGCCGAGAAGGGUGACCGGUCGUUUGGCACAGGAUAUCGACGUUGUG	–	–	31.5 nM	12.7 nM
AGUCGGAGCAGAGGAUAUACAUGAGGAUCACCCAUGUAAUAAAGUGAAGCCUGGAAACAGGCAAUGUAGAAGGCUGCUCCGACA	28.1 nM	232 nM	–	–
AGCAUGCUAGGAUAUACGAAACAUUAGGGUUCUUUGUAUAAACAUGAGGAUCACCCAUGUAGAAGGAGCGUGCA	46.1 nM	169 nM	–	–
UUAUUAUAUGUAGGAUAUGCAUAUUAUUAUUAUGCAGAAGGACAUGAGGAUCACCCAUGUAUAUUGUUGUUGUAUAUUAUAUAU	25.1 nM	30.4 nM	–	–
AAAAAACAUGAGGAUCACCCAUGUCUUCGGACAUGAGGAUAUGUACAGACUUCGGUCUGUACAGAAGGCAUGUCAA	–	–	166 nM	23.2 nM
GGGUACAGUGAGAAGGUCUGCGGAUUCCUUAACAUGAGGAUCACCCAUGUAGAAGGAUAUCACAGGUAAAGGUCGGCUAACGAU	5.36 nM	6.58 nM	–	–
AAACACAAACAUGAGGAUCACCCAUGUUAUGAAAAUACUGGGAGAAGGGCGAUUGCAAAGCAAUCGCAGGAUAUUCGUAUUGUG	–	–	76.7 nM	16.1 nM
GUCAGCUCGUGAGGAUAUGCAACACUGCUUCGGCAGUGUAUUAAGAUCACAUGAGGAUCACCCAUGUAGAAGGCACGAGCUGAU	6.36 nM	34.8 nM	–	–
ACGACGAAAGUCGAACGAUGUACGAGAAGGACAUGAGGAUCACCCAUGUUAUCUGUUAUAGACAUGUAGGAUAUCGUACAUCGA	8.25 nM	26.8 nM	–	–
ACGCAUUGCCUUUGGUAGUGCGUUACAUGAGGAUCACCCAUGUAGGAUAUGGUAGGCAAAGCUUACCAGAAGGACAUGAUAAUU	49.5 nM	238 nM	–	–
GGCGAACGGGCUUACAUGAGGAUCACCCAUGUAGACUCAUGGUAGGAUAUGCUGAACAAAGUUCAGCAGAAGGGCCGGUGAGCU	–	–	86.6 nM	46.3 nM
UGAUAACAUGAGGAUCACCCAUGUCAGGAUAUAAAUUGAGCUCCUUGGACGCCACCGUUUAGAAGGGACGCAUG	23.7 nM	22.7 nM	–	–
UGUAUACAGUCAGGAUAUCAUAGGUUGGUGCUUCUCCAGUGGUACAUGAGGAUCACCCAUGUUUAUGAGAAGGGACUAUUACCU	7.82 nM	15.1 nM	–	–
UGGGAACGAGGAUAUCGAUGGUGGAACAUGAGGAUCACCCAUGUAUGAGAUAGUGUAGGGCGAGAAGGCGUUAAGU	94.8 nM	66.5 nM	–	–

— the EternaBench riboswitch data
